In ChEMBL document CHEMBL1275322, “Synthesis and cytotoxic evaluation of 1-carboxamide and 1-amino side chain substituted β-carbolines” (Eur J Med Chem, 2010) one finds IC50 data, which are given here for 19 molecules.

What all share (assay type): functional, cell-based
Assay [1] in a line: Cytotoxicity against human […] cells by MTT assay. In outline:
(§1)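 Cells grown in RPMI-1640 with 10% (v/v) fetal calf serum, 100 μg ml⁻¹ penicillin and 100 μg ml⁻¹ streptomycin at 37 °C, humidified 5% CO₂, in 96-well cultures. Compounds from DMSO stocks; final DMSO 2% (v/v) or lower. MTT staining read as optical density. IC50 is the concentration reducing OD by 50% vs untreated cells. Mean ± SD of at least five independent determinations. Top concentration 300 μM.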

The next assay has as its system HepG2. As to the kind of experiment: Cytotoxicity against human HepG2 cells by MTT assay. In outline:
as §1

For a further assay, the system named is MCF7. As to the kind of experiment: Cytotoxicity against human MCF7 cells by MTT assay. An outline of the steps:
as §1

In another assay the test system is OS-RC-2. The assay can be described thus: Cytotoxicity against human OS-RC2 cells by MTT assay. An outline of the steps:
as §1

A further assay deals with 786-0. The assay can be described thus: Cytotoxicity against human 786-0 cells by MTT assay. An outline of the steps: as §1
The next assay has as its system 769-P. The assay can be described thus: Cytotoxicity against human 769-P cells by MTT assay. In outline: as §1
A further assay concerns A-375. As to the kind of experiment: Cytotoxicity against human A375 cells by MTT assay. In outline: as §1
The next assay relates to HT-29. The assay can be described thus: Cytotoxicity against human HT-29 cells by MTT assay. An outline of the steps:
as §1

A further assay concerns KB. The assay can be described thus: Cytotoxicity against human KB cells by MTT assay. An outline of the steps:
as §1

The test system of another assay is CWR22R. As to the kind of experiment: Cytotoxicity against human 22Rv1 cells by MTT assay. An outline of the steps: as §1

On to `NCCNc1nccc2c1[nH]c1ccccc12`, for which the IC50 in [1] came out at 36 µM; in the assay with HepG2, 30.6 µM; in the assay on MCF7, 87.2 µM; in the assay on OS-RC-2, 40 µM; in the assay with 786-0 it was 31.9 µM; with 769-P, 31.5 µM. The IC50 with A-375 turned out to be 33.4 µM; in the assay on HT-29, 33.4 µM; in the assay with KB, 25.4 µM; in the assay on CWR22R, 41.3 µM.
Turning to `Brc1nccc2c3ccccc3n(CCCc3ccccc3)c12`, the IC50 was > 300 µM in [1]; > 300 µM with HepG2; > 300 µM in the assay with MCF7; 93.9 µM in the assay on OS-RC-2; > 300 µM in the assay with 786-0; 123 µM in the assay on 769-P. In addition, the IC50 in the assay with A-375 is > 300 µM; with HT-29 it was 86.6 µM; with KB it was > 300 µM; in the assay with CWR22R it was 88 µM.
Regarding `NCCCCNc1nccc2c3ccccc3n(CCCc3ccccc3)c12`, the IC50 in assay [1] came to 8 µM; in the assay with HepG2, 4 µM; with MCF7, 12.8 µM; in the assay on OS-RC-2 it was 4.2 µM; in the assay with 786-0, 2.7 µM; with 769-P, 2.2 µM. In addition, the IC50 with A-375 came out at 9.5 µM; in the assay with HT-29, 17.5 µM; in the assay on KB it was 11.3 µM; in the assay on CWR22R, 2.9 µM.
Take `CC[N+](CC)(CCCNC(=O)c1nccc2c1[nH]c1ccccc12)Cc1ccccc1`: the IC50 in assay [1] was > 300 µM; in the assay on HepG2, > 300 µM; with MCF7 it was 51.1 µM; in the assay with OS-RC-2, > 300 µM; in the assay on 786-0, 137 µM; with 769-P it was 101 µM. The IC50 was > 300 µM in the assay with A-375, > 300 µM with HT-29, > 300 µM in the assay with KB and 71.4 µM with CWR22R.
`CC[N+](C)(CC)CCCNC(=O)c1nccc2c1[nH]c1ccccc12`: the IC50 (in [1]; in the assay with HepG2; in the assay with MCF7; with OS-RC-2; in the assay on 786-0; with 769-P) was > 300 µM in each case. Further, the 50% inhibitory concentration (IC50) in the assay with A-375, in the assay on HT-29, in the assay on KB and in the assay on CWR22R was > 300 µM each time.
With `NCCNC(=O)c1nccc2c3ccccc3n(CCCc3ccccc3)c12`, the IC50 worked out at 20 µM in assay [1]; 15.9 µM with HepG2; 22.3 µM in the assay on MCF7; 15.7 µM in the assay with OS-RC-2; 11.8 µM in the assay on 786-0; 32.5 µM in the assay on 769-P. The IC50 in the assay with A-375 came out at 13.7 µM; with HT-29, 17.9 µM; with KB, 9.9 µM; in the assay on CWR22R, 10.8 µM.
Regarding `CCN(CC)CCCNC(=O)c1nccc2c3ccccc3n(CCCc3ccccc3)c12`, the IC50 worked out at 22.3 µM in assay [1]; 22.1 µM with HepG2; 31.4 µM in the assay on MCF7; 36.9 µM with OS-RC-2; 31.4 µM with 786-0; 61 µM in the assay on 769-P. Also, the IC50 in the assay with A-375 stood at 33.8 µM; in the assay with HT-29, 53.4 µM; in the assay with KB it was 14 µM; with CWR22R, 26.9 µM.
Consider `CCN(CC)CCCNC(=O)c1nccc2c1[nH]c1ccccc12`, for which the IC50 in assay [1] turned out to be 174 µM; with HepG2 it was 243 µM; with MCF7, 164 µM; in the assay on OS-RC-2, 93.9 µM; in the assay on 786-0, 111 µM; with 769-P, 54 µM. The IC50 with A-375 stood at 107 µM; in the assay with HT-29, 61.2 µM; in the assay on KB it was 62.3 µM; with CWR22R, 46.2 µM.
With `NCCNc1nccc2c3ccccc3n(Cc3c(F)c(F)c(F)c(F)c3F)c12`, the IC50 in assay [1] came to 11.9 µM; in the assay on HepG2, 12.8 µM; in the assay on MCF7 it was 15.1 µM; with OS-RC-2 it was 12 µM; with 786-0, 5.8 µM; in the assay with 769-P, 10.4 µM. The IC50 with A-375 was 12 µM; in the assay on HT-29, 9.9 µM; with KB, 11.8 µM; in the assay on CWR22R, 12.5 µM.
Take `OCCNc1[nH]ccc2c3ccccc3nc1-2`: the IC50 in [1] was > 300 µM; in the assay on HepG2, 130 µM; in the assay on MCF7, > 300 µM; in the assay on OS-RC-2 it was 220 µM; with 786-0, > 300 µM; with 769-P it was 272 µM. The IC50 in the assay on A-375 was > 300 µM; with HT-29, > 300 µM; with KB it was > 300 µM; in the assay with CWR22R it was 136 µM.
For the molecule `CCCCn1c2ccccc2c2ccnc(Br)c21`, the half-inhibitory concentration (IC50) in assay [1] is > 300 µM; in the assay on HepG2, > 300 µM; in the assay with MCF7 it was 256 µM; with OS-RC-2 it was 136 µM; in the assay on 786-0, > 300 µM; in the assay on 769-P it was > 300 µM. Moreover, the IC50 was > 300 µM with A-375, 186 µM with HT-29, > 300 µM in the assay with KB and 236 µM in the assay on CWR22R.
Consider `Fc1c(F)c(F)c(Cn2c3ccccc3c3ccnc(Br)c32)c(F)c1F`, for which the IC50 (in assay [1]; with HepG2; in the assay on MCF7; with OS-RC-2; in the assay on 786-0; with 769-P) was > 300 µM throughout. Further, the IC50 with A-375, in the assay with HT-29, with KB and in the assay on CWR22R was > 300 µM each time.
For `NCCNC(=O)c1nccc2c1[nH]c1ccccc12`, the IC50 was determined as 77.7 µM in [1]; 122 µM in the assay on HepG2; 80.4 µM in the assay with MCF7; 63.9 µM in the assay with OS-RC-2; 86.1 µM with 786-0; 124 µM in the assay with 769-P. Also, the IC50 in the assay with A-375 was determined as 65.3 µM; with HT-29, 55.6 µM; with KB it was 118 µM; in the assay with CWR22R it was 124 µM.
For `CCCCn1c2ccccc2c2ccnc(NCCN)c21`, the IC50 turned out to be 25.3 µM in [1]; 6.6 µM with HepG2; 33.6 µM in the assay on MCF7; 9.3 µM with OS-RC-2; 18.9 µM with 786-0; 68.7 µM in the assay with 769-P. The IC50 in the assay with A-375 worked out at 22.8 µM; in the assay on HT-29 it was 13.3 µM; in the assay on KB, 20.5 µM; with CWR22R, 14.2 µM.
Turning to `NCCNc1nccc2c3ccccc3n(Cc3ccc(F)cc3)c12`, the IC50 in [1] amounted to 9.7 µM; in the assay with HepG2, 4.4 µM; in the assay with MCF7, 21.4 µM; with OS-RC-2, 16.3 µM; with 786-0, 18.8 µM; with 769-P, 1.8 µM. Further, the IC50 turned out to be 15.6 µM in the assay on A-375, 9.1 µM with HT-29, 19.1 µM in the assay with KB and 17.9 µM in the assay on CWR22R.
`Fc1ccc(Cn2c3ccccc3c3ccnc(Br)c32)cc1`: the IC50 in assay [1] is > 300 µM; in the assay with HepG2 it was > 300 µM; in the assay on MCF7, > 300 µM; with OS-RC-2, > 300 µM; in the assay on 786-0, > 300 µM; in the assay with 769-P it was 252 µM. Besides, the IC50 with A-375 was > 300 µM; with HT-29, 245 µM; in the assay on KB, > 300 µM; with CWR22R, > 300 µM.
Regarding `NCCCCCCNC(=O)c1nccc2c1[nH]c1ccccc12`, the IC50 in assay [1] came to 109 µM; in the assay with HepG2 it was 85.5 µM; with MCF7, 46.8 µM; in the assay on OS-RC-2, 58.5 µM; in the assay with 786-0, 72.7 µM; in the assay with 769-P, 75.3 µM. Further, the IC50 in the assay with A-375 came out at 37.7 µM; in the assay on HT-29 it was 73.2 µM; with KB it was 86.9 µM; in the assay with CWR22R it was 33.6 µM.
Turning to `NCCCCCCNc1nccc2c3ccccc3n(CCCc3ccccc3)c12`, the IC50 in assay [1] came to 12.4 µM; in the assay with HepG2 it was 12.1 µM; in the assay on MCF7, 17.9 µM; in the assay on OS-RC-2 it was 8.4 µM; with 786-0 it was 11.3 µM; in the assay with 769-P it was 13.6 µM. Besides, the IC50 with A-375 turned out to be 16.3 µM; in the assay on HT-29, 21.5 µM; in the assay with KB, 13 µM; with CWR22R it was 11.5 µM.
With `NCCNc1nccc2c3ccccc3n(CCCc3ccccc3)c12`, the IC50 was found to be 9.6 µM in [1]; 13.3 µM in the assay with HepG2; 9.3 µM with MCF7; 4.6 µM in the assay with OS-RC-2; 6.9 µM in the assay on 786-0; 11.1 µM with 769-P. For the same molecule, the IC50 with A-375 amounted to 7.3 µM; in the assay on HT-29, 5.6 µM; in the assay on KB it was 4.9 µM; in the assay with CWR22R it was 8.6 µM.
